Bioassay records: PubChem, Sanford-Burnham Center for Chemical Genomics
G6PDH counter: counter-screen for G6PDH assay hits: L. mesenteroides G6PDH inhibition; Purified L. mesenteroides G6PDH, diaphorase/resazurin coupled fluorescence, 45 min; inhibition, % at 5 µM; actives 0.12% (n = 200,000); in the data active = inhibition above about 50%
PMI activator: phosphomannose isomerase (human) activation. purified human PMI, coupled resazurin fluorescence, 20 min; hits give high values; 1 = vehicle control, 0 substrate-free wells. P34949. activation factor at 20 µM. actives 0.005% (n = 190,000);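 active = activation factor of 2 or more at 20 µM, relative to plate controls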
Target sequence (P34949 whole entry, looked up): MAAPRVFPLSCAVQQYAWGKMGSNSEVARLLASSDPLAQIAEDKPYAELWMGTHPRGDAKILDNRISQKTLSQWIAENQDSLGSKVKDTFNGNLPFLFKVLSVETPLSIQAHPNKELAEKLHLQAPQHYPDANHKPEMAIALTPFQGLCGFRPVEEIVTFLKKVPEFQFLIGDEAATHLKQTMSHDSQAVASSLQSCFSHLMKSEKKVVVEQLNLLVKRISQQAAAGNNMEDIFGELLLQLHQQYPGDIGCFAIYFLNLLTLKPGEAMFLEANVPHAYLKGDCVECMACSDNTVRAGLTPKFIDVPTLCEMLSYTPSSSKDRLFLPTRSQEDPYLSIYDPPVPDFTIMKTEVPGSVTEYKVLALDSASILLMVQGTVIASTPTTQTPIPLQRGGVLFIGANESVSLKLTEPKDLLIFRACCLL
PMI act hi M6P: PMI (human) activation, high substrate | P34949 | coupled PMI enzyme assay, resazurin fluorescence, 20 min; hits give high values; 1 = untreated enzyme, 0 = substrate-free blank | activation factor at 20 µM | actives 0.34% (n = 190,000) | AID 1216;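 active = activation factor of 2 or more at 20 µM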
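Material: human phosphomannose isomerase with PGI, G6PDH, diaphorase coupling enzymes. Quantity: 15 ng/mL PMI. Medium: HEPES pH 7.4 buffer with MgCl2 and Tween-20. Reagent: Near-saturating mannose-6-phosphate, 1.0 mM. Compound: 20 µM single dose. Times: enzyme reaction with compound 20 min at room temperature. Detection: resorufin fluorescence at Ex 544/Em 590 nm.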
Diaph inh CS: diaphorase inhibition or chemical oxidation counter-screen; diaphorase resazurin-to-resorufin fluorescence, NADH, 16 min; bacterial (C. kluyveri) enzyme, not human; inhibition, % at 20 µM; actives 0.69% (n = 190,000); AID 1217;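 active = primary screen inhibition at 20 µM above a set limit, cut at about 50% in these data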
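Assay system: diaphorase enzyme from Clostridium kluyveri; Input: enzyme working solution with 0.14 U/mL diaphorase; Timing: 16 min at room temperature; Technique: resorufin fluorescence, excitation 544 nm, emission 590 nm; Benchmarks: positive control minus NADH, DMSO neutral control.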
Diaph act CS: activates diaphorase or chemically reduces, flagging diaphorase assay artifacts; Diaphorase/resazurin coupled assay, resorufin fluorescence, 16 min; hits give high values; 1 = vehicle wells, 0 = NADH-free wells; activation factor at 20 µM; actives 0.005% (n = 190,000); AID 1229;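 active = diaphorase activity raised at least twofold by the compound at 20 µM; inactive = activation factor below 2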
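test system = bacterial diaphorase enzyme (C. kluyveri) | quantity = enzyme 0.07 U/mL final | reagent = NADH substrate 0.114 mM plus resazurin dye 0.1 mM, final | incubation = 16 min enzyme reaction, ambient temperature | buffer or medium = HEPES pH 7.4 buffer with MgCl2 and Tween 20 | signal = fluorescence of resorufin, 544 nm excitation, 590 nm emission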
Of the large screens only hits and unclear results are named; the others gave an inactive call. Compounds with a hit are over-represented: about 1.1% of the library has one in this group of screens.

CCCCCC1(C)NC(=S)N(c2ccccc2)N1 (stereo not drawn)	PMI activator 2, PMI act hi M6P 3.1
CC(C)c1ccc(S(=O)(=O)c2ccc(NN)cc2)cc1	PMI act hi M6P 2.2
COc1cccc2cc(-c3ccnc(=S)[nH]3)oc12	Diaph inh CS 58
O=c1c2c([nH]c3ccc(Br)cc13)CCCC2	none
O=C(O)CCCN1C(=O)/C(=C\c2ccco2)SC1=S	Diaph inh CS 59
CCOC(=O)C1=C(C)NC2(O)c3ccccc3C(=O)C12O (stereo not drawn)	none
NC(=O)COc1ncn(-c2ccccc2)n1	none
COc1cccc(C(=O)N/N=C/C(Br)=C/c2ccccc2)c1	none
COc1cc(/C=C2\SC(=S)N(Nc3ccccc3)C2=O)ccc1O	none
CC(=O)OCCNc1cc(SC(C)C)c2nonc2c1[N+](=O)[O-]	Diaph inh CS 52
c1ccc2c(-c3cn4ccccc4n3)c[nH]c2c1	none
Cc1c(N=Nc2ccc(O)cc2)c(=O)n(-c2ccccc2)n1C	none
COc1cccc(CN2CCC(N(CCc3ccccc3)Cc3ccccc3)CC2)c1OC	none
O=c1c(-c2n[nH]c(=S)n2-c2ccccc2)cccn1Cc1cccc(Cl)c1	none
O=C(CCCc1nc2ccccc2s1)NC(c1ccccc1)c1ccccc1	none
COc1ccc(N2CSC3=C(C#N)C(c4cccs4)CC(=O)N3C2)cc1 (stereo not drawn)	Diaph inh CS 52.9
CC(C)N(C(=O)Nc1ccc2nccnc2c1)C(C)C	Diaph inh CS 65.0
CCC1=NN2C(=N)/C(=C\c3cccn3-c3ccc(C)c(C)c3)C(=O)N=C2S1	none
Cc1ccc(S(=O)(=O)/N=C2/C=C(Sc3ncn[nH]3)C(=O)c3ccccc32)c(C)c1	Diaph inh CS 69
CN(C)C(=O)c1cc(C(=O)c2ccc(C(F)(F)F)cc2F)c[nH]1	none
COc1ccc(N2CSC3=C(C#N)C(c4ccc(OC)c(OC)c4)CC(=O)N3C2)c(OC)c1 (stereo not drawn)	Diaph inh CS 57.7
COc1ccc2ccccc2c1C(=O)/C=C\c1ccoc1	Diaph inh CS 52
c1ccc(CCc2nc3ccccc3[nH]2)cc1	none
COc1cc(OC)c(C2CC(=O)N3CN(c4ccc(C)cc4)CSC3=C2C#N)cc1OC (stereo not drawn)	none
O=C(CCCN1C(=O)/C(=C\c2ccco2)SC1=S)Nc1ccc2ccccc2c1	none
N#CCSc1ccc(-c2nc3ccccc3[nH]2)cn1	Diaph inh CS 58
CCC1=NN2C(=N)/C(=C\c3ccc(OCc4cc(=O)n5nc(CC)sc5n4)c(OC)c3)C(=O)N=C2S1	Diaph inh CS 54
Cc1c(N=C2C=C(Br)C(=O)C(Br)=C2)c(=O)n(-c2ccccc2)n1C	Diaph inh CS 69
COc1ccc(CCNC(=O)CCC2COc3ccccc3O2)cc1OC (stereo not drawn)	none
O=C(NCc1ccco1)c1cnn2c(C(F)(F)F)cc(-c3cccs3)nc12	Diaph inh CS 58
COc1ccc(/C(=N\Nc2ccccc2C(=O)O)c2ccccc2)cc1	PMI act hi M6P 2.2
O=[N+]([O-])c1cc(/C=N\Nc2nccs2)ccc1O	Diaph inh CS 90
O=c1c(N2CCCCC2)coc2ccccc12	PMI act hi M6P 2
O=C(CN1CCc2ccccc2C1)NC1CCCC1	none
CCCSC1=C(C#N)C(c2cc(OC)ccc2OC)CC(=O)N1 (stereo not drawn)	none
CC(=O)OCCN(C)c1cc(SC(C)C)c2nonc2c1[N+](=O)[O-]	none
CCCCn1c(SCC(=O)N2CCOCC2)nnc1-c1cccs1	none
Cc1ccc(NC2=C/C(=N/S(=O)(=O)c3cccs3)c3ccccc3C2=O)cc1	G6PDH counter 50
O=C1/C(=C/c2ccc(O)c(O)c2)SC(=S)N1Nc1ccccc1	Diaph inh CS 56
COc1ccc(/C=N/NC(=O)c2cc(O)c(O)c(O)c2)cc1Cn1cc([N+](=O)[O-])cn1	Diaph inh CS 66.3
Cc1c(Cc2ccccc2)c(=O)oc2c(O)c(O)ccc12	Diaph inh CS 72.7
O=C(CSc1cccc[n+]1[O-])Nc1cccc(S(=O)(=O)NC2=NCCCCC2)c1	none
COCCCn1cc(C(=O)c2ccccc2OCC(=O)Nc2cccc(F)c2)cc(C#N)c1=O	none
